pEC50: −log10 of the molar value. Calls of active or inactive are those of the source. The rule behind the calls is not given here.
Key:
Rattus norvegicus [1] = experiment: Inhibition of testosterone levels in Crl:CD(SD) rat plasma assessed as plasma testosterone level <0.04 ng/ml at 100 pmol/hr, sc administered as continuous dosing through alzet osmotic pump for 4 weeks by radioimmunoassay; assay type: functional, organism-based
Outline: (§1)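 Peptide dissolved in 50% DMSO at 3, 10, 30 or 100 µM, loaded into ALZET osmotic pumps for 3 to 100 pmol/h. Pumps implanted sc in 5 Crl:CD(SD) male rats. Plasma testosterone measured by RIA after 1 or 4 weeks. Values below the 0.04 ng/mL detection limit were treated as 0.04. Count of rats below the limit.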

Rattus norvegicus [2] = experiment: Inhibition of testosterone levels in Crl:CD(SD) rat plasma assessed as plasma testosterone level <0.04 ng/ml at 100 pmol/hr, sc administered as continuous dosing through alzet osmotic pump for 1 week by radioimmunoassay; assay type: functional, organism-based; outline: as §1
[3] = Inhibition of testosterone levels in sc dosed Crl:CD(SD) rat plasma assessed as compound dosing causing plasma testosterone level <0.04 ng/ml in all tested animals administered as continuous dosing through alzet osmotic pump for 1 to 4 weeks by radio-immunoassay; assay type: functional
Rattus norvegicus [4] = experiment: Inhibition of testosterone levels in CD(SD) rat assessed as plasma testosterone level <0.04 ng/ml at 0.1 nmol/hr, sc administered continuously for 6 days through alzet osmotic pump measured after 6 days by radio-immunoassay; assay type: functional, organism-based
[5] = Cmax in Sprague-Dawley rat plasma at 1 mg/kg, sc by LC/MS analysis; assay type: ADME, organism-based; set-up: dose 1 mg/kg, route subcutaneous
Outline: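 Single subcutaneous 1 mg/kg dose to SD rats (n=3 per group). Plasma drawn at 5, 10, 15, 30 min and 1, 2, 4, 8, 24 h. Proteins removed with 0.2% formic acid/methanol (1:4, v/v) plus acetonitrile, centrifuged, supernatant diluted in 0.4% aqueous formic acid, then measured by LC/MS. Noncompartmental analysis per rat, mean ± SD.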

Rattus norvegicus [6] = experiment: Inhibition of testosterone levels in Crl:CD(SD) rat plasma assessed as plasma testosterone level <0.04 ng/ml at 30 pmol/hr, sc administered as continuous dosing through alzet osmotic pump for 1 week by radio-immunoassay; assay type: functional, organism-based; outline: as §1
[7] = Conformational changes of the compound in distilled water assessed as decrease in beta-sheet content at 0.1 mg/ml by preliminary circular dichroism analysis; set-up: scale not given: the % may be the effect or the level left
[8] = Solubility of the compound in water at 20 mg/ml; assay type: physicochemical; conditions: buffer
KiSS-1 receptor [9] = target: KiSS-1 receptor (Rattus norvegicus, UniProt Q924U1); experiment: Agonist activity at rat KISS1R expressed in CHO/dhfr cells assessed as increase in intracellular Ca2+ levels measured for 180 secs by Fluo 3-AM dye based FLIPR assay; assay type: functional, cell-based
KiSS-1 receptor (Rattus norvegicus, UniProt Q924U1), sequence (Q924U1 whole entry): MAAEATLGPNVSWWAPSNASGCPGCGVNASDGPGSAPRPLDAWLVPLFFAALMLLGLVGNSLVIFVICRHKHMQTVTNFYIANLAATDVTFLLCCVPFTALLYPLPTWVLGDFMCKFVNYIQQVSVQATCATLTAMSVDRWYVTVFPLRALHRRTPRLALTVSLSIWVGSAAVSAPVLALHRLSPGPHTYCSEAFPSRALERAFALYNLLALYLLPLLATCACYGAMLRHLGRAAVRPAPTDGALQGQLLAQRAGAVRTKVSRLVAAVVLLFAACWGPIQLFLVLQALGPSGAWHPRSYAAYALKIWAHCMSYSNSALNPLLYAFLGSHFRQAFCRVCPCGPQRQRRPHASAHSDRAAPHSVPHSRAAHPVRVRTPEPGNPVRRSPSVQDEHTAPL

Rattus norvegicus [10] = experiment: Inhibition of testosterone levels in CD(SD) rat assessed as plasma testosterone level <0.04 ng/ml at 0.01 nmol/hr, sc administered continuously for 6 days through alzet osmotic pump measured after 6 days by radio-immunoassay; assay type: functional, organism-based
KiSS-1 receptor [11] = target: KiSS-1 receptor (Homo sapiens, UniProt Q969F8); experiment: Agonist activity at human KISS1R expressed in CHO/dhfr cells assessed as increase in intracellular Ca2+ levels measured for 180 secs by Fluo 3-AM dye based FLIPR assay; assay type: functional, cell-based
KiSS-1 receptor (Homo sapiens, UniProt Q969F8), sequence (Q969F8 whole entry): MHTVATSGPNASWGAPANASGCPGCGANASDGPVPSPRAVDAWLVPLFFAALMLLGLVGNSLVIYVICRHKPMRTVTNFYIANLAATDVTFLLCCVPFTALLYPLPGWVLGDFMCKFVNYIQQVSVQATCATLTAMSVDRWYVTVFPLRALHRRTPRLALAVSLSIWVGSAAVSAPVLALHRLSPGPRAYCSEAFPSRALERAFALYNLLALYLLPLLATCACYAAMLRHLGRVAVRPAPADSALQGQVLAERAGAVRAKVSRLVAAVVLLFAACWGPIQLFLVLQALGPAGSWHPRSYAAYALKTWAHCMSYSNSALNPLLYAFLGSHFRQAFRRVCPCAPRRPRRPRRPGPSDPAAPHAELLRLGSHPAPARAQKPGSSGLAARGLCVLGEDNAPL
Outline: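 CHO cells expressing human KISS1R; FLIPR recording of ligand-induced [Ca2+]i rise over time. Maximum response taken and expressed as percent of the response to a maximal concentration of metastin(45-54). EC50 = concentration giving half-maximal mobilization, from nonlinear regression of smoothed data. Reported as ratio to the metastin(45-54) EC50.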

| SMILES | inhibition (Rattus norvegicus [1]) | inhibition (Rattus norvegicus [2]) | MED [3] [pmol/h] | inhibition (Rattus norvegicus [4]) | Cmax [5] [ng/mL] | inhibition (Rattus norvegicus [6]) | Activity [7] [%] | solubility [8] | pEC50 (KiSS-1 receptor [9]) | inhibition (Rattus norvegicus [10]) | pEC50 (KiSS-1 receptor [11]) |
| --- | --- | --- | --- | --- | --- | --- | --- | --- | --- | --- | --- |
| CNC(=N)NCCC[C@H](NC(=O)[C@H](CC(C)C)NC(=O)NNC(=O)[C@H](Cc1ccccc1)NC(=O)[C@@H](NC(=O)[C@H](CC(N)=O)NC(=O)[C@@H](Cc1c[nH]c2ccccc12)NC(=O)[C@@H](Cc1ccc(O)cc1)NC(C)=O)[C@@H](C)O)C(=O)N[C@@H](Cc1c[nH]c2ccccc12)C(N)=O | Active | Active | 100 | Active | 100 | Active | 34.8 | Soluble |  |  |  |
| CNC(=N)NCCC[C@H](NC(=O)[C@H](CC(C)C)NC(=O)NNC(=O)[C@H](Cc1ccccc1)NC(=O)[C@@H](NC(=O)[C@H](CC(N)=O)NC(=O)[C@@H]1CCCN1C(=O)[C@@H](Cc1ccc(O)cc1)NC(C)=O)[C@@H](C)O)C(=O)N[C@@H](Cc1c[nH]c2ccccc12)C(N)=O |  |  |  |  |  |  |  |  | 8.03 | Active | 9.32 |
| CNC(=N)NCCC[C@H](NC(=O)[C@H](CC(C)C)NC(=O)NNC(=O)[C@H](Cc1ccccc1)NC(=O)[C@@H](NC(=O)[C@H](CC(N)=O)NC(=O)[C@@H](CCCCN)NC(=O)[C@@H](Cc1ccc(O)cc1)NC(C)=O)[C@@H](C)O)C(=O)N[C@@H](Cc1c[nH]c2ccccc12)C(N)=O |  |  |  | Active |  |  |  |  | 7.74 |  | 8.44 |
| CNC(=N)NCCC[C@H](NC(=O)[C@H](CC(C)C)NC(=O)NNC(=O)[C@H](Cc1ccccc1)NC(=O)[C@@H](NC(=O)[C@H](CC(N)=O)NC(=O)[C@@H](CCC(=O)O)NC(=O)[C@@H](Cc1ccc(O)cc1)NC(C)=O)[C@@H](C)O)C(=O)N[C@@H](Cc1c[nH]c2ccccc12)C(N)=O |  |  |  | Active |  |  |  |  | 7.40 |  | 7.66 |
| CNC(=N)NCCC[C@H](NC(=O)[C@H](CC(C)C)NC(=O)NNC(=O)[C@H](Cc1ccccc1)NC(=O)[C@@H](NC(=O)[C@H](CC(N)=O)NC(=O)[C@H](Cc1c[nH]c2ccccc12)NC(=O)[C@@H](Cc1ccc(O)cc1)NC(C)=O)[C@@H](C)O)C(=O)N[C@@H](Cc1c[nH]c2ccccc12)C(N)=O |  |  |  |  |  |  |  | Insoluble | 8.32 | Active | 9.21 |

— ChEMBL document CHEMBL3860048 (J Med Chem, 2016)
